In brackets after ≈: the same amount, converted by molar mass.
Tests used:
[1] = Antifungal activity against Malassezia pachydermatis at 1000 ug/disc after 48 hrs by disc diffusion assay; format: functional
Summary of the method: (§1)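 Fungal disc diffusion with inoculum from SDA spores (filamentous) or SDB culture (yeast). Test cultures were swabbed on agar, and discs at 1000 µg/disc were left 30 min at room temperature, with a solvent negative control. Plates were incubated 48 h at 27 °C. Zone of inhibition was measured in mm, and the experiment was repeated twice.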

[2] = test system: Candida albicans; assay: Antifungal activity against Candida albicans MTCC 227 at 1000 ug/disc after 48 hrs by disc diffusion assay; format: functional; details: MTCC 227, 48 h, read-out: IZ; summary of the method: as §1
[3] = test system: Botrytis cinerea; assay: Antifungal activity against Botrytis cinerea at 1000 ug/disc after 48 hrs by disc diffusion assay; format: functional; details: read-out: IZ; summary of the method: as §1
[4] = test system: Staphylococcus aureus; assay: Antibacterial activity against Staphylococcus aureus MTCC 96 after 24 hrs by twofold serial dilution method; format: functional; details: MTCC 96, 24 h
Summary of the method: (§2)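 Bacteria grown in Mueller Hinton broth for 24 h at 37 °C and diluted to about 10^4 CFU/ml. Compound in 2% DMSO was serially diluted two-fold (1000 to 15.62 µg/ml) in medium in 96-well plates and inoculated. Plates were incubated 24 h at 37 °C. 5 µl of broth was spotted onto MHA, and MIC was taken as the lowest concentration with no visible growth on agar.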

[5] = test system: Staphylococcus aureus; assay: Antibacterial activity against methicillin-resistant Staphylococcus aureus after 24 hrs by twofold serial dilution method; format: functional
Summary of the method: (§3)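 Broth microdilution in MHB following the standard bacterial reference method. Compound was dissolved in DMSO (2%) and serially diluted two-fold from 1000 to 15.62 µg/ml in 96-well plates, with an inoculum of about 10^4 CFU/ml. Streptomycin and ciprofloxacin were positive controls. After 24 h at 37 °C, 5 µl of broth was subcultured on MHA. MIC was the lowest concentration without visible growth on agar.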

[6] = test system: Micrococcus luteus; assay: Antibacterial activity against Micrococcus luteus after 24 hrs by twofold serial dilution method; format: functional; summary of the method: as §2
[7] = test system: Klebsiella aerogenes; assay: Antibacterial activity against Enterobacter aerogenes MTCC 111 after 24 hrs by twofold serial dilution method; format: functional; details: MTCC 111, 24 h; summary of the method: as §2
[8] = test system: Proteus vulgaris; assay: Antibacterial activity against Proteus vulgaris MTCC 1771 after 24 hrs by twofold serial dilution method; format: functional; details: MTCC 1771, 24 h; summary of the method: as §2
[9] = test system: Klebsiella pneumoniae; assay: Antibacterial activity against Klebsiella pneumoniae MTCC 109 after 24 hrs by twofold serial dilution method; format: functional; details: MTCC 109, 24 h; summary of the method: as §2
[10] = test system: Salmonella typhimurium; assay: Antibacterial activity against Salmonella Typhimurium MTCC 1251 after 24 hrs by two-fold serial dilution method; format: functional, Salmonella enterica subsp. enterica serovar Typhimurium; details: Salmonella enterica, MTCC 1251, 24 h; summary of the method: as §2
[11] = test system: Salmonella enterica subsp. enterica serovar Paratyphi B; assay: Antibacterial activity against Salmonella paratyphi B after 24 hrs by twofold serial dilution method; format: functional; summary of the method: as §3
[12] = Antifungal activity against Malassezia pachydermatis after 48 to 72 hrs by twofold serial dilution method; format: functional
Summary of the method: (§4)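 Broth two-fold serial dilution, 1000 to 15.62 µg/ml, with compound dissolved in 2% DMSO, in 96-well plates. Filamentous fungal spores came from 10-day SDA slants at 28 °C, and yeast from SDB grown 48 h at 28 °C. Incubation was 48-72 h at 28 °C. MIC was the lowest concentration with no visible fungal growth.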

[13] = test system: Candida albicans; assay: Antifungal activity against Candida albicans MTCC 227 after 48 to 72 hrs by twofold serial dilution method; format: functional; summary of the method: as §4
[14] = test system: Botrytis cinerea; assay: Antifungal activity against Botrytis cinerea after 48 to 72 hrs by twofold serial dilution method; format: functional; summary of the method: as §4
[15] = test system: Staphylococcus aureus; assay: Antibacterial activity against Staphylococcus aureus MTCC 96 at 1000 ug/disc after 24 hrs by disc diffusion assay; format: functional; details: MTCC 96, 24 h, read-out: IZ
Summary of the method: (§5)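 Disc diffusion on Mueller Hinton agar. Cultures (about 10^4 CFU/ml) were swabbed on and dried 10 min. Discs loaded at 1000 µg/disc were left 30 min at room temperature for diffusion, with a solvent negative control. Plates were incubated 24 h at 37 °C. Inhibition zones were measured in mm, and the experiment was done twice.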

[16] = test system: Staphylococcus aureus; assay: Antibacterial activity against methicillin-resistant Staphylococcus aureus at 1000 ug/disc after 24 hrs by disc diffusion assay; format: functional; details: read-out: IZ
Summary of the method: (§6)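 Disc diffusion on Mueller Hinton agar. Bacteria were grown 24 h at 37 °C in MHB and diluted to about 10^4 CFU/ml, swabbed onto plates and dried 10 min. Discs were loaded at 1000 μg/disc and held 30 min at room temperature for diffusion. Solvent served as negative control. After 24 h at 37 °C, inhibition zones were read in mm; run twice.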

[17] = test system: Micrococcus luteus; assay: Antibacterial activity against Micrococcus luteus at 1000 ug/disc after 24 hrs by disc diffusion assay; format: functional; details: read-out: IZ; summary of the method: as §5
[18] = test system: Klebsiella aerogenes; assay: Antibacterial activity against Enterobacter aerogenes MTCC 111 at 1000 ug/disc after 24 hrs by disc diffusion assay; format: functional; details: MTCC 111, 24 h, read-out: IZ; summary of the method: as §5
[19] = test system: Proteus vulgaris; assay: Antibacterial activity against Proteus vulgaris MTCC 1771 at 1000 ug/disc after 24 hrs by disc diffusion assay; format: functional; details: MTCC 1771, 24 h, read-out: IZ; summary of the method: as §5
[20] = test system: Klebsiella pneumoniae; assay: Antibacterial activity against Klebsiella pneumoniae MTCC 109 at 1000 ug/disc after 24 hrs by disc diffusion assay; format: functional; details: MTCC 109, 24 h, read-out: IZ; summary of the method: as §5
[21] = test system: Salmonella typhimurium; assay: Antibacterial activity against Salmonella Typhimurium MTCC 1251 at 1000 ug/disc after 24 hrs by disc diffusion assay; format: functional, Salmonella enterica subsp. enterica serovar Typhimurium; details: Salmonella enterica, MTCC 1251, 24 h; read-out: IZ; summary of the method: as §5
[22] = test system: Salmonella enterica subsp. enterica serovar Paratyphi B; assay: Antibacterial activity against Salmonella paratyphi B at 1000 ug/disc after 24 hrs by disc diffusion assay; format: functional; details: read-out: IZ; summary of the method: as §6

Row | SMILES | inhibition zone (IZ) [1] | zone of inhibition at 1000 µg/disc [2] | zone of inhibition at 1000 µg/disc [3] | MIC [4] | MIC [5] | MIC [6] | MIC [7] | MIC [8] | MIC [9] | MIC [10] | MIC [11] | MIC [12] | MIC [13] | MIC [14] | zone of inhibition at 1000 µg/disc [15] | zone of inhibition at 1000 µg/disc [16] | zone of inhibition at 1000 µg/disc [17] | zone of inhibition at 1000 µg/disc [18] | zone of inhibition at 1000 µg/disc [19] | zone of inhibition at 1000 µg/disc [20] | other results
1 | CN1CC2=C(C(=O)c3ccccc3C2=O)C12C(=O)Nc1ccc(Br)cc12 (stereo unspecified) | 10 mm | 10 mm | 11 mm | 15.6 µg/mL (≈ 38.2 µM) | 250 µg/mL (≈ 611 µM) | 62.5 µg/mL (≈ 153 µM) | 62.5 µg/mL (≈ 153 µM) | 125 µg/mL (≈ 305 µM) | 500 µg/mL (≈ 1220 µM) | 31.2 µg/mL (≈ 76.4 µM) | 500 µg/mL (≈ 1220 µM) | 500 µg/mL (≈ 1220 µM) | 500 µg/mL (≈ 1220 µM) | 250 µg/mL (≈ 611 µM) | 20 mm | 12 mm | 17 mm | 16 mm | 12 mm | 10 mm | zone of inhibition at 1000 µg/disc [21]: 19 mm; zone of inhibition at 1000 µg/disc [22]: 8 mm
2 | CN1CC2=C(C(=O)c3ccccc3C2=O)C12C(=O)Nc1ccccc12 (stereo unspecified) | 11 mm | 10 mm | 10 mm | 62.5 µg/mL (≈ 189 µM) | 250 µg/mL (≈ 757 µM) | 125 µg/mL (≈ 378 µM) | 250 µg/mL (≈ 757 µM) | 250 µg/mL (≈ 757 µM) | 125 µg/mL (≈ 378 µM) | 125 µg/mL (≈ 378 µM) | 250 µg/mL (≈ 757 µM) | 250 µg/mL (≈ 757 µM) | 125 µg/mL (≈ 378 µM) | 125 µg/mL (≈ 378 µM) | 15 mm | 10 mm | 13 mm | 10 mm | 11 mm | 13 mm | zone of inhibition at 1000 µg/disc [21]: 12 mm; zone of inhibition at 1000 µg/disc [22]: 10 mm
3 | CCCCN1C(=O)C2(C3=C(CN2C)C(=O)c2ccccc2C3=O)c2ccccc21 (stereo unspecified) | 11 mm | 10 mm | 9 mm | 62.5 µg/mL (≈ 162 µM) | 500 µg/mL (≈ 1290 µM) | 250 µg/mL (≈ 647 µM) | 500 µg/mL (≈ 1290 µM) | 500 µg/mL (≈ 1290 µM) | 250 µg/mL (≈ 647 µM) | 125 µg/mL (≈ 323 µM) | 500 µg/mL (≈ 1290 µM) | 250 µg/mL (≈ 647 µM) | 500 µg/mL (≈ 1290 µM) | 500 µg/mL (≈ 1290 µM) | 17 mm | 8 mm | 13 mm | 10 mm | 10 mm | 13 mm | zone of inhibition at 1000 µg/disc [21]: 15 mm; zone of inhibition at 1000 µg/disc [22]: 9 mm

— ChEMBL document CHEMBL1955865, “Synthesis of novel spirooxindole derivatives by one pot multicomponent reaction and their antimicrobial activity” (2012)
